Measurements from ChEMBL document CHEMBL3120048 (J Med Chem, 2014).
The source made the active and inactive calls. The calls are words filed in the database; no cut-off is given here.

Experiments:
[1] = Inhibition of HCV genotype 1b NS5Bdelta21 RNA dependent RNA polymerase expressed in Escherichia coli JM109 (DE3); parameters: species or system Hepatitis C virus subtype 1b
[2] = tested on: Hepatitis C virus; experiment: Antiviral activity against Hepatitis C virus Con1 genotype 1b expressing NS2-NS5B infected in human HuH7 cells after 72 hrs by luciferase reporter gene assay; assay type: functional, organism-based, Hepacivirus hominis; settings: isolate Con1, Huh-7, 72 h
Procedure, shortened: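 Cells carrying a bicistronic luciferase reporter subgenomic replicon (Con1 GT-1b, NS2-NS5B coding region) were incubated with compound for 72 h. Relative luciferase levels were then read with Bright-Glo substrate, and EC50 values were derived from these readings.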

[3] = species: Homo sapiens; experiment: Inhibition of DdRp-2 (unknown origin)
[4] = species: Homo sapiens; experiment: Inhibition of DNA polymerase-gamma (unknown origin)
[5] = molecular target: DNA polymerase beta (Homo sapiens) (UniProt P06746); experiment: Inhibition of DNA polymerase-beta (unknown origin)
[6] = species: Homo sapiens; experiment: Inhibition of DNA polymerase-alpha (unknown origin)
[7] = tested on: Enterovirus C; experiment: Inhibition of poliovirus RdRp

For Cn1c(C2(NC(=O)c3ccc4c5c(n(C)c4c3)CCCC53CCCCC3)CCC2)nc2ccc(/C=C/C(=O)O)cc21, the IC50 [1] was 180 nM and the EC50 [2] was 49 nM.

For Cn1c(C2(NC(=O)c3ccc4c(C5CCCC5)c(-c5ncc(Br)cn5)n(C)c4c3)CCC2)nc2ccc(/C=C/C(=O)O)cc21 [DELEOBUVIR], the IC50 [1] was 50 nM, the inhibition [3] was “inactive” and the inhibition [4] was “inactive”. For the same compound, the inhibition [5] was “inactive”, the inhibition [6] was “inactive” and the inhibition [7] was “inactive”.

CCOc1cc(NC(=O)C2(NC(=O)c3ccc4c5c(n(C)c4c3)CCCC53CCCCC3)CCC2)ccc1/C=C/C(=O)O showed an IC50 [1] of 460 nM and an EC50 [2] of 94 nM.

In the case of O=C(O)/C=C/c1ccc(NC(=O)C2(NC(=O)c3ccc4c(c3)nc(-c3ccoc3)n4C3CCCCC3)CCNCC2)cc1, the IC50 [1] is reported as 43 nM and the EC50 [2] is reported as 5000 nM.

With Cn1c(C(=O)O)cc2cc(NC(=O)C3(NC(=O)c4ccc5c(c4)nc(-c4ccoc4)n5C4CCCCC4)CCCNC3)ccc21 (single isomer, unassigned; enantiomer 1) the IC50 [1] was 1300 nM.

COc1ccc2c(c1)OCCn1c-2c(C2CCCCC2)c2ccc(C(=O)NC3(C(=O)Nc4ccc(/C=C/C(=O)O)cc4)CCC3)cc21 gave an IC50 [1] of 560 nM and an EC50 [2] of 4 nM.

Work on Cn1c2c(c3ccc(C(=O)O)cc31)C1(CCCCC1)CCC2 yielded an IC50 [1] of 16000 nM and an EC50 [2] greater than 11000 nM.

With Cc1c(C(=O)N[C@H](C)C(=O)Nc2ccc(/C=C/C(=O)O)cc2)ccc2c1nc(-c1ccoc1)n2C1CCCCC1 the IC50 [1] was 890 nM.

For C[C@@H](NC(=O)c1ccc2c(c1)nc(-c1ccoc1)n2C1CCCCC1)C(=O)Nc1ccc(/C=C/C(=O)O)cc1, the IC50 [1] was 88 nM.

In the case of C[C@@H](NC(=O)c1ccc2c(n1)nc(-c1ccoc1)n2C1CCCCC1)C(=O)Nc1ccc(/C=C/C(=O)O)cc1, the IC50 [1] is reported as 330 nM.

With Cn1c(C2(NC(=O)c3ccc4c5c(n(C)c4c3)CCCC53CCCCC3)CCC2)nc2cc3cc(C(=O)O)sc3cc21 the IC50 [1] was 350 nM and the EC50 [2] was 38 nM.

For Cn1c(C(=O)O)cc2cc(NC(=O)C3(NC(=O)c4ccc5c(c4)nc(-c4ccoc4)n5C4CCCCC4)CCNCC3)ccc21, the IC50 [1] was 55 nM.

Cc1cc2c(cc1C(=O)N[C@H](C)C(=O)Nc1ccc(/C=C/C(=O)O)cc1)nc(-c1ccoc1)n2C1CCCCC1 gave an IC50 [1] of 4000 nM.

In the case of O=C(O)COc1ccc2[nH]cc(C[C@H](NC(=O)c3ccc4c(c3)nc(-c3ccoc3)n4C3CCCCC3)C(=O)O)c2c1, the EC50 [2] is reported as 65000 nM.

With Cn1c(C(=O)O)cc2cc(NC(=O)C3(NC(=O)c4ccc5c(c4)nc(-c4ccoc4)n5C4CCCCC4)CCCNC3)ccc21 (single isomer, unassigned; enantiomer 2) the IC50 [1] was 84 nM.
